Measured values as given in ChEMBL document CHEMBL1155278, “3,4-Diaryl-isoxazoles and -imidazoles as potent dual inhibitors of p38alpha mitogen activated protein kinase and casein kinase 1delta” (J Med Chem, 2009).

Legend:
[1] = molecular target: T1, Serine/threonine-protein kinase Nek2 (Homo sapiens) (UniProt P51955); assay: Inhibition of NEK2a assessed as residual activity at 10 uM by Cherenkov counting relative to control in presence of 50 uM ATP
T1 sequence (whole entry): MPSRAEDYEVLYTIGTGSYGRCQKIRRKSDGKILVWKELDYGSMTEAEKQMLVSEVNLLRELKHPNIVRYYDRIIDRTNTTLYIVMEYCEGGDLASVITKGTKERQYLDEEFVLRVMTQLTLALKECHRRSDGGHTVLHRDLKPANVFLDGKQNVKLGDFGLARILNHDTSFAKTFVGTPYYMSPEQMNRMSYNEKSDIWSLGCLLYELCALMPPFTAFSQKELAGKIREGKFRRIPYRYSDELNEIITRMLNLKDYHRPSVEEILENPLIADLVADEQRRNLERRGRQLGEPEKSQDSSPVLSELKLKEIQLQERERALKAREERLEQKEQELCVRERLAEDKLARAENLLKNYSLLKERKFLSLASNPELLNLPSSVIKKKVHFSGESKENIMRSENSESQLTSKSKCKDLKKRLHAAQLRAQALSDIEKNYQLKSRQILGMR

[2] = molecular target: MAP kinase-activated protein kinase 2 (Homo sapiens) (UniProt P49137); assay: Inhibition of MAPKAPK2 assessed as residual activity at 10 uM by Cherenkov counting relative to control in presence of 20 uM ATP
Chain of MAP kinase-activated protein kinase 2 (Homo sapiens) (P49137 whole entry, looked up): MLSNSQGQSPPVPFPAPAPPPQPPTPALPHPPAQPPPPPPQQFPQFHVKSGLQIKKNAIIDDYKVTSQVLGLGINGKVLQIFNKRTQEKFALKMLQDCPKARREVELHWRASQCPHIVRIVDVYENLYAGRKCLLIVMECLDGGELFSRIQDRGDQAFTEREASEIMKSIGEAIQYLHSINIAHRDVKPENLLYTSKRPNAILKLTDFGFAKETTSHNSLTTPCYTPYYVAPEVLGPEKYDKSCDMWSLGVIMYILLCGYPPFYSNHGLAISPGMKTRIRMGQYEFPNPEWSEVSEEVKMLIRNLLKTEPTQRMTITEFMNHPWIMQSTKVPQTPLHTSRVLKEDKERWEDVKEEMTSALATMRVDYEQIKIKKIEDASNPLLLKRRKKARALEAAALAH

[3] = Inhibition of PKA assessed as residual activity at 10 uM by Cherenkov counting relative to control in presence of 20 uM ATP
Summary of the method: (§1)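 Single-concentration profiling at 10 μM in a 78-kinase panel. Kinase activity is expressed as a percentage of control assays run without compound.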

[4] = molecular target: Protein kinase C alpha type (Homo sapiens) (UniProt P17252); assay: Inhibition of PKCalpha assessed as residual activity at 10 uM by Cherenkov counting relative to control in presence of 20 uM ATP; summary of the method: as §1
[5] = molecular target: Serine/threonine-protein kinase PAK 4 (Homo sapiens) (UniProt O96013); assay: Inhibition of PAK4 assessed as residual activity at 10 uM by Cherenkov counting relative to control in presence of 5 uM ATP
Chain of Serine/threonine-protein kinase PAK 4 (Homo sapiens) (O96013 whole entry, looked up): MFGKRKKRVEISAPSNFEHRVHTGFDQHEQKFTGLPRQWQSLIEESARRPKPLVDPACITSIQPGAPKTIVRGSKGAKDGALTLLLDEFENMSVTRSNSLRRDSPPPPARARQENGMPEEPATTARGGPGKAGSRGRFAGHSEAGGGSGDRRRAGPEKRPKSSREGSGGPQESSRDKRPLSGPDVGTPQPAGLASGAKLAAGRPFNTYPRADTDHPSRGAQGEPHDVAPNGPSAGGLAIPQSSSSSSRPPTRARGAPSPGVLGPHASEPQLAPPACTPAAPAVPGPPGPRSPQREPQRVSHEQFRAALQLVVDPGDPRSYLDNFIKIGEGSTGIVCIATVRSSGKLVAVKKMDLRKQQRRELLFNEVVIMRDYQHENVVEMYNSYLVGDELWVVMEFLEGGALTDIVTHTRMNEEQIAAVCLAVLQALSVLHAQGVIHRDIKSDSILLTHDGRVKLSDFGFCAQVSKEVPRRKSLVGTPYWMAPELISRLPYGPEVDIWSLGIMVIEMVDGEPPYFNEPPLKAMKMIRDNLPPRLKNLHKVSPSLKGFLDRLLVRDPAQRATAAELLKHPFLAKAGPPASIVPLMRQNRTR

[6] = molecular target: MAP/microtubule affinity-regulating kinase 3 (Homo sapiens) (UniProt P27448); assay: Inhibition of MARK3 assessed as residual activity at 0.1 uM by Cherenkov counting relative to control in presence of 5 uM ATP
Chain of MAP/microtubule affinity-regulating kinase 3 (Homo sapiens) (P27448 whole entry, looked up): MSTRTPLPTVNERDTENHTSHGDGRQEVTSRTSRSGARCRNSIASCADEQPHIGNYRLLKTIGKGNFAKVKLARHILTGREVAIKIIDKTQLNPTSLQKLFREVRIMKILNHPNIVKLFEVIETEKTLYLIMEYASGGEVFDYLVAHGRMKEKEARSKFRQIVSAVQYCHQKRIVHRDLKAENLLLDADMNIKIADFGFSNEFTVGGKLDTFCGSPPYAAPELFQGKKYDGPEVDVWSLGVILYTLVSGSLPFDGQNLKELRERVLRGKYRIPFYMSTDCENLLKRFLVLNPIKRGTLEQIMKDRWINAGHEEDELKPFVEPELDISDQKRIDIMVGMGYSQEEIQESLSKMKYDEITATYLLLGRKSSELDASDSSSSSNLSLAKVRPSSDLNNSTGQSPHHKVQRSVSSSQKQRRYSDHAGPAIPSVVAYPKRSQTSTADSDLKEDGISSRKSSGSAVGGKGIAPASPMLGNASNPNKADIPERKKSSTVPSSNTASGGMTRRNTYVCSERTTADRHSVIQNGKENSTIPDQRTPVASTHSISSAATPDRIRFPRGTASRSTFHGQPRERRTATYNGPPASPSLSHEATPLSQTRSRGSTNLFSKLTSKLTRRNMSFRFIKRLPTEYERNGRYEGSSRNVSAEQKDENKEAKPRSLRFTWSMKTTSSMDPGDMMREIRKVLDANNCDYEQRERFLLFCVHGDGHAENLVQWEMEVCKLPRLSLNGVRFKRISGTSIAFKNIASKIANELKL
Summary of the method: (§2)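 Single-concentration selectivity screen at 0.1 μM against a panel of 76 protein kinases. Each kinase was run at an ATP level approximating its Km for ATP. Output is mean residual activity as % of the control assay without compound, n = 3 ± SD.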

[7] = molecular target: Mitogen-activated protein kinase 9 (Homo sapiens) (UniProt P45984); assay: Inhibition of JNK2 assessed as residual activity at 0.1 uM by Cherenkov counting relative to control in presence of 20 uM ATP; summary of the method: as §2
Chain of Mitogen-activated protein kinase 9 (Homo sapiens) (P45984 whole entry, looked up): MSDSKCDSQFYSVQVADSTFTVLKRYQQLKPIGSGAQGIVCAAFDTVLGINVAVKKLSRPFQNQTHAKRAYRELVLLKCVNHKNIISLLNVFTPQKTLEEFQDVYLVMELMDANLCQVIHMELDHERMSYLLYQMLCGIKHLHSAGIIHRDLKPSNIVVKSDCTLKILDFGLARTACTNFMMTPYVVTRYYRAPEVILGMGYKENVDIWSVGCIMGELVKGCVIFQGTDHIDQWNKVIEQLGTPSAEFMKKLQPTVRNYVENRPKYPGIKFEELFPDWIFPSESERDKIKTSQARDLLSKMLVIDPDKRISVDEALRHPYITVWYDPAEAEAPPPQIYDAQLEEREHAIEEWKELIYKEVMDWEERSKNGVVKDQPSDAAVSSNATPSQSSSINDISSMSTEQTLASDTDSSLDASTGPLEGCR

[8] = Cell cycle arrest in human AC1-M88 cells assessed as accumulation at subG1 phase at 0.26 uM after 48 hrs by propidium iodide staining-based FACS analysis; assay type: functional
[9] = molecular target: T2, Dual specificity tyrosine-phosphorylation-regulated kinase 3 (Homo sapiens) (UniProt O43781); assay: Inhibition of DYRK3 assessed as residual activity at 0.1 uM by Cherenkov counting relative to control in presence of 5 uM ATP
T2 sequence (whole entry): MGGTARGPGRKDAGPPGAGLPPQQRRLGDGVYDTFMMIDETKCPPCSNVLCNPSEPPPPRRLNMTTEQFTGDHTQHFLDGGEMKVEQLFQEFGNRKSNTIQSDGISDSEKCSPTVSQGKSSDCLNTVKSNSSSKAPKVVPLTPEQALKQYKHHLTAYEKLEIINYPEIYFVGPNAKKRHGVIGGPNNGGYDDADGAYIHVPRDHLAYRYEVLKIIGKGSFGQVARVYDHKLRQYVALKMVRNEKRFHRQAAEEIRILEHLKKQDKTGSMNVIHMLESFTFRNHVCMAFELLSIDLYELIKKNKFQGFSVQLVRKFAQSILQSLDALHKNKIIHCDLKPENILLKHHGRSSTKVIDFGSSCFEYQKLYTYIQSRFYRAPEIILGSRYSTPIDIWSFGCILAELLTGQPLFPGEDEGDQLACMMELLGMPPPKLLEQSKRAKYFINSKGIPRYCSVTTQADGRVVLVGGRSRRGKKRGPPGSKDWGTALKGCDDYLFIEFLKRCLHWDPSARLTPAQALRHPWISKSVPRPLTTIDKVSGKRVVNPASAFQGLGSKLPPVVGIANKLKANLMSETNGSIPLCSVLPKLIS
Summary of the method: (§3)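 Single-concentration screen at 0.1 µM across a panel of 76 protein kinases. Each kinase was run at an ATP concentration approximating its ATP Km. Results are % mean residual activity versus control assays without compound (n = 3 ± SD).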

[10] = molecular target: Mitogen-activated protein kinase 15 (Homo sapiens) (UniProt Q8TD08); assay: Inhibition of ERK8 assessed as residual activity at 0.1 uM by Cherenkov counting relative to control in presence of 5 uM ATP; summary of the method: as §3
Chain of Mitogen-activated protein kinase 15 (Homo sapiens) (Q8TD08 whole entry): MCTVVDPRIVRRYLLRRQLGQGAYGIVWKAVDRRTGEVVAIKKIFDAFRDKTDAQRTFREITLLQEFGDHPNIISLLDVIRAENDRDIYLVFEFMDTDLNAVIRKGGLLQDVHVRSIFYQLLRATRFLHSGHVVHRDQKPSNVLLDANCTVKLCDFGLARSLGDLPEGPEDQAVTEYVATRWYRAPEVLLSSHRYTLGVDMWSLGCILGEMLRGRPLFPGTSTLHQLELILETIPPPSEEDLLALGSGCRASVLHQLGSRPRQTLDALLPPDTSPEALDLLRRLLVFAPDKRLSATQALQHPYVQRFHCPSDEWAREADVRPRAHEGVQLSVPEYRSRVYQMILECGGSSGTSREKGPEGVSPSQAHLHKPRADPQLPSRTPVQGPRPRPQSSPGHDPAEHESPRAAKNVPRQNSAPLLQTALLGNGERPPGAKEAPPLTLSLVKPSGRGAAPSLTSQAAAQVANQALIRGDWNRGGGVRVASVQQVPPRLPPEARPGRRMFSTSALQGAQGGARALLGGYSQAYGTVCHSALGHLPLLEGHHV

[11] = molecular target: Protein kinase C alpha type (Homo sapiens) (UniProt P17252); assay: Inhibition of PKCalpha assessed as residual activity at 0.1 uM by Cherenkov counting relative to control in presence of 20 uM ATP
Summary of the method: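 Single-concentration screen at 0.1 μM in a 76-kinase panel. ATP for each kinase was set near its Km for ATP. Residual activity is given as a percentage of control assays without compound, mean of n = 3 ± SD.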

[12] = molecular target: Casein kinase I isoform delta (Homo sapiens, UniProt P48730); assay: Inhibition of CK1delta assessed as residual activity at 0.1 uM by Cherenkov counting relative to control in presence of 20 uM ATP
Chain of Casein kinase I isoform delta (P48730 whole entry, looked up, canonical isoform): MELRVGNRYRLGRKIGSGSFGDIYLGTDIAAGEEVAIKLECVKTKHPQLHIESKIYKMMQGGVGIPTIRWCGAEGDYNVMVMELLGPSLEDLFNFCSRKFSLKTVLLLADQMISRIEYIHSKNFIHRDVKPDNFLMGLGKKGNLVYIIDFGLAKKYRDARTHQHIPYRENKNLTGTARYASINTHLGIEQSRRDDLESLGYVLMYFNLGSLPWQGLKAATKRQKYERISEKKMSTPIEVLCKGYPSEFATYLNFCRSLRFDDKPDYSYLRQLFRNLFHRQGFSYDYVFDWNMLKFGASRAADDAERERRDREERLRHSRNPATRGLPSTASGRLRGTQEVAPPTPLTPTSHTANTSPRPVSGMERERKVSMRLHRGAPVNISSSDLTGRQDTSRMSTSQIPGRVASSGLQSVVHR
Summary of the method: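 CK1δ tested within a 76-protein-kinase panel with compound at 0.1 µM. ATP for each kinase was set near its Km for ATP. Read-out was residual activity as % of control assays without compound, given as mean ± SD, n = 3.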

[13] = Cell cycle arrest in human AC1-M88 cells assessed as accumulation at G1 phase at 0.26 uM after 48 hrs by propidium iodide staining-based FACS analysis; assay type: functional
Summary of the method: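 AC1-M88 cells (extravillous trophoblast fused with the Jeg-3 choriocarcinoma mutant AC1-1) were grown in DMEM/F-12 with 10% FCS at 37 °C in humidified 5% CO2. Cells were exposed to compound for 48 h alongside a DMSO control (0.004% final), then fixed and stained with propidium iodide. Cell cycle was read by flow cytometry with the Cycle Test Plus kit.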

[14] = molecular target: Serine/threonine-protein kinase Chk2 (Homo sapiens) (UniProt O96017); assay: Inhibition of CHK2 assessed as residual activity at 0.1 uM by Cherenkov counting relative to control in presence of 20 uM ATP; summary of the method: as §3
Chain of Serine/threonine-protein kinase Chk2 (Homo sapiens) (O96017 whole entry): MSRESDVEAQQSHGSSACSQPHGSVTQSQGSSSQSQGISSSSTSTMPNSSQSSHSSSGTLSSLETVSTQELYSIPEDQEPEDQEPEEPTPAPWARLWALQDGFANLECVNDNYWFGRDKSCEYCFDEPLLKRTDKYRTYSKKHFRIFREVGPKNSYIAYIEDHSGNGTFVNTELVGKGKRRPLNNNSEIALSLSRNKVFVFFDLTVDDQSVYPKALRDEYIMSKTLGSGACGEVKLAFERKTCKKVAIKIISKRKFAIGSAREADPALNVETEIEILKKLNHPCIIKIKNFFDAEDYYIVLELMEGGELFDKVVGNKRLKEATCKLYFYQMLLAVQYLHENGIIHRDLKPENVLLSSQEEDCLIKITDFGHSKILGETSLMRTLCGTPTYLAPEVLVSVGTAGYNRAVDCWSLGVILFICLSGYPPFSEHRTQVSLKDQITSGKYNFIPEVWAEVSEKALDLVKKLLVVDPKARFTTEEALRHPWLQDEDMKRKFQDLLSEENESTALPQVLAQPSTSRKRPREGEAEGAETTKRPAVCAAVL

[15] = molecular target: Serine/threonine-protein kinase Nek6 (Homo sapiens) (UniProt Q9HC98); assay: Inhibition of NEK6 assessed as residual activity at 0.1 uM by Cherenkov counting relative to control in presence of 50 uM ATP; summary of the method: as §2
Chain of Serine/threonine-protein kinase Nek6 (Homo sapiens) (Q9HC98 whole entry): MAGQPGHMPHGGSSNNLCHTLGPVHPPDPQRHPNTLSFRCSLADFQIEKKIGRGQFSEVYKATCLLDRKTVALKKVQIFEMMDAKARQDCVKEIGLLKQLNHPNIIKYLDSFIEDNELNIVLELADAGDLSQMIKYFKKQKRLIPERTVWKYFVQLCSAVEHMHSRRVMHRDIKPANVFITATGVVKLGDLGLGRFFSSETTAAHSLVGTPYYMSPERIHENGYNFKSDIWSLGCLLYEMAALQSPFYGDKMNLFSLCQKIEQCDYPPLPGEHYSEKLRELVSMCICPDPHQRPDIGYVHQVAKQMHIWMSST

[16] = Inhibition of PKA assessed as residual activity at 0.1 uM by Cherenkov counting relative to control in presence of 20 uM ATP; summary of the method: as §2

| Activity [1] [%] | Activity [2] [%] | Activity [3] [%] | Activity [4] [%] | Activity [5] [%] | Activity [6] [%] | Activity [7] [%] | Activity [9] [%] | Activity [11] [%] | Activity [12] [%] | Activity [14] [%] | Activity [15] [%] | Activity [16] [%] | Structure (SMILES) | Activity [8] [%] | Activity [10] [%] | Activity [13] [%] |
| --- | --- | --- | --- | --- | --- | --- | --- | --- | --- | --- | --- | --- | --- | --- | --- | --- |
| 96 | 100 | 90 | 104 | 107 | – | – | – | – | – | – | – | – | CC(C)c1noc(-c2ccc(F)cc2)c1-c1ccncc1 | – | – | – |
| 98 | 105 | 28 | 95 | 106 | – | – | – | – | – | – | – | – | CC(C)c1onc(-c2ccc(F)cc2)c1-c1ccncc1 | – | – | – |
| – | – | – | – | – | 89 | 12 | 90 | 103 | 18 | 85 | 111 | 92 | COc1ccc(/C=C/C(=O)Nc2cc(-c3[nH]c([S+](C)[O-])nc3-c3ccc(F)cc3)ccn2)c(OC)c1 (stereo not given) | 77.1 | 88 | 12 |
| – | – | – | – | – | 87 | 31 | 104 | 110 | 10 | 79 | 90 | 84 | COc1ccc(/C=C/C(=O)Nc2cc(-c3[nH]c(SC)nc3-c3ccc(F)cc3)ccn2)c(OC)c1 | – | 83 | – |
